ChEMBL document CHEMBL4364291, “Benzylideneacetone Derivatives Inhibit Osteoclastogenesis and Activate Osteoblastogenesis Independently Based on Specific Structure-Activity Relationship” (J Med Chem, 2019)
Active and inactive are the calls of the source. The calls are words filed in the database; no cut-off is given here.

Tests used:
BMDM [1] = assay: Suppression of NFATc1 expression in M-CSF induced C57BL/6 mouse bone marrow macrophages at 0.5 uM measured over 5 days by Western blot analysis; format: functional, cell-based
Method in brief: (§1)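 C57BL/6 BMM were kept proliferating with M-CSF in the absence of RANKL and treated with compound (0.5 or 10 μM). NFATc1 expression was followed over the culture period by Western blot.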

Mus musculus [2] = assay: Antiosteoporotic activity in ddY mouse model of OVX-induced osteoporosis assessed as increase in femur bone mineral density at 1 mg/kg, po administered once daily via gavage for 4 weeks by microcomputed tomographic analysis; format: functional, organism-based
Method in brief: (§2)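 Female ddY mice were ovariectomized. Oral gavage began 1 week after surgery and ran once daily for 28 d. Vehicle was 300 μL PBS containing 0.5% (v/v) DMSO, also given to sham and OVX controls. Mice were then euthanized and femur and tibia fixed for CT imaging. Values are mean ± SD of four mice.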

Mus musculus [3] = assay: Antiosteoporotic activity in ddY mouse model of OVX-induced osteoporosis assessed as increase in ratio of bone volume/trabecular volume in femur bone at 1 mg/kg, po administered once daily via gavage for 4 weeks by microcomputed tomographic analysis; format: functional, organism-based; method in brief: as §2
Mus musculus [4] = assay: Antiosteoporotic activity in ddY mouse model of OVX-induced osteoporosis assessed as reduction in trabecular separation in femur bone at 1 mg/kg, po administered once daily via gavage for 4 weeks by microcomputed tomographic analysis; format: functional, organism-based; method in brief: as §2
Mus musculus [5] = assay: Antiosteoporotic activity in ddY mouse model of OVX-induced osteoporosis assessed as increase in new bone volume in femur bone at 1 mg/kg, po administered once daily via gavage for 4 weeks by microcomputed tomographic analysis; format: functional, organism-based; method in brief: as §2
T-24 = assay: Antiproliferative activity against human T24 cells after 24 hrs by MTT assay; format: functional; conditions: T-24, 24 h, read-out: LD50 (the source's name)
[6] = Potency index, ratio of alendronate IC50 to test compound IC50 for inhibition of M-CSF/RANKL-induced osteoclast differentiation in C57BL/6 mouse bone marrow macrophages by measuring decrease in multinucleated TRAP+ cells incubated for 6 days with fresh media replacement on day 3 and measured on day 6 by TRAP staining-based microscopic analysis; format: functional, BMDM
MC3T3-E1 [7] = assay: Induction of osteoblast differentiation in mouse MC3T3-E1 cells co-cultured with C57BL/6 mouse bone marrow macrophages assessed as activation of ALP production at 10 uM measured on day 14 relative to control; format: functional
Method in brief: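 MC3T3-E1 cells were cocultured with C57BL/6 BMM in differentiation factors for both cell types, with 10 μM compound, and grown for 21 d. ALP production was measured at 7, 14 and 21 d after coculture induction, relative to untreated cells.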

[8] = Inhibition of M-CSF/RANKL-induced osteoclast differentiation in C57BL/6 mouse bone marrow macrophage assessed as reduction in multinucleated TRAP+ cells at 10 uM incubated for 6 days with fresh media replacement on day 3 and measured on day 6 by TRAP staining-based microscopic analysis relative to control; format: functional; conditions: C57BL/6, BMDM
Method in brief: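 BMM came from femur and tibia marrow of 5–8-week-old male C57BL/6 mice and were purified over lymphocyte separation medium. Cells, 1 × 10^5 per well, were grown in α-MEM/10% FBS with M-CSF (60 ng/mL) and RANKL (150 ng/mL) for 6 d, medium changed day 3. Compound range was 0.01−100 μM. TRAP+ multinucleated cells were counted on day 6.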

[9] = Inhibition of M-CSF/RANKL-induced osteoclast differentiation in C57BL/6 mouse bone marrow macrophage assessed as reduction in bone resorption at 7.8 uM treated for 3 days starting from 6 days post M-CSF/RANKL-stimulation by europium-conjugated collagen based time-resolved fluorescence assay relative to control; format: functional, BMDM; parameters: scale not given: the % may be the effect or the level left
Method in brief: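 Mature multinucleated osteoclasts differentiated from C57BL/6 BMM were exposed to compound for 3 d in a bone resorption assay. Resorption was compared with untreated mature osteoclasts.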

MC3T3-E1 [10] = assay: Induction of osteoblast differentiation in ascorbic acid/beta-glycerophosphate-induced mouse MC3T3-E1 cells co-cultured with C57BL/6 mouse bone marrow macrophages at 10 uM measured on day 6 by TRAP staining-based inverted microscopic analysis; format: functional, cell-based
MC3T3-E1 [11] = assay: Induction of osteoblast differentiation in mouse MC3T3-E1 cells assessed as increase in osteocalcin expression at 50 uM after 14 days by Western blot analysis relative to control; format: functional
Method in brief: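 MC3T3-E1 cells were differentiated with osteoblast differentiation factors, with or without 50 μM compound, for 21 d. The negative control lacked differentiation factors. Osteocalcin in culture medium was measured by Western blot at 7, 14 and 21 d. Values are mean ± SD of three independent experiments.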

BMDM [12] = assay: Inhibition of M-CSF/RANKL-induced osteoclast differentiation in C57BL/6 mouse bone marrow macrophages co-cultured with mouse MC3T3-E1 at 10 uM measured on day 7; format: functional, cell-based
BMDM [13] = assay: Inhibition of M-CSF/RANKL-induced osteoclast differentiation in C57BL/6 mouse bone marrow macrophages co-cultured with mouse MC3T3-E1 at 10 uM measured on day 14; format: functional, cell-based
BMDM [14] = assay: Inhibition of M-CSF/RANKL-induced osteoclast differentiation in C57BL/6 mouse bone marrow macrophages co-cultured with mouse MC3T3-E1 at 10 uM measured on day 21; format: functional, cell-based
BMDM [15] = assay: Inhibition of RANKL-induced osteoclastogenesis in C57BL/6 mouse bone marrow macrophages assessed as effect on NFATc1 expression at 10 uM measured over 5 days by Western blot analysis; format: functional, cell-based
Method in brief: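 C57BL/6 BMM were grown with M-CSF plus RANKL over the course of osteoclastogenesis, treated at 0.5 or 10 μM. NF-κB and NFATc1 were followed by Western blot. The negative control was M-CSF only.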

BMDM [16] = assay: Effect on NFkappaB expression in M-CSF induced C57BL/6 mouse bone marrow macrophages at 10 uM measured over 5 days by Western blot analysis; format: functional, cell-based
Method in brief: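 C57BL/6 BMM were proliferated with M-CSF alone without RANKL and treated at 0.5 or 10 μM. NF-κB expression was followed over time by Western blot.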

BMDM [17] = assay: Suppression of NFATc1 expression in M-CSF induced C57BL/6 mouse bone marrow macrophages at 10 uM measured over 5 days by Western blot analysis; format: functional, cell-based; method in brief: as §1
MC3T3-E1 [18] = assay: Induction of osteoblast differentiation in ascorbic acid/beta-glycerophosphate-induced mouse MC3T3-E1 cells assessed as increase in RUNX2 expression at 50 uM after 7 days by Western blot analysis relative to control; format: functional
Method in brief: (§3)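 MC3T3-E1 cells were induced with osteoblast differentiation factors, with or without 50 μM compound, for 21 d. Cells were harvested at 7, 14 and 21 d and RUNX2 was quantified by Western blot against untreated differentiated cells. The negative control lacked differentiation factors. Values are mean ± SD of three independent experiments.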

MC3T3-E1 [19] = assay: Induction of osteoblast differentiation in ascorbic acid/beta-glycerophosphate-induced mouse MC3T3-E1 cells assessed as increase in RUNX2 expression at 50 uM after 14 days by Western blot analysis relative to control; format: functional; method in brief: as §3
MC3T3-E1 [20] = assay: Induction of osteoblast differentiation in mouse ascorbic acid/beta-glycerophosphate-induced MC3T3-E1 cells assessed as increase in RUNX2 expression at 50 uM after 21 days by Western blot analysis relative to control; format: functional; method in brief: as §3
[21] = Cytotoxicity against human HaCaT cells after 24 hrs by MTT assay; format: cell-based; conditions: read-out: LD50
Method in brief: (§4)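 Cells were maintained in DMEM at 37 °C under 5% CO2. Growth and survival were estimated by MTT assay, and the value is reported as LD50.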

[22] = Cytotoxicity against mouse NIH/3T3 cells after 24 hrs by MTT assay; format: cell-based, NIH3T3; conditions: read-out: LD50; method in brief: as §4
PC-3 = assay: Antiproliferative activity against human PC3 cells after 24 hrs by MTT assay; format: functional; conditions: PC-3, 24 h, read-out: LD50 (the source's name); method in brief: as §4

SMILES: COc1ccc(/C=C/C(C)=O)cc1O
- Activity (BMDM [1]): Active
- Activity (Mus musculus [2]): Active
- Activity (Mus musculus [3]): Active
- Activity (Mus musculus [4]): Active
- Activity (Mus musculus [5]): Active
- CC50 (T-24): 180 µM
- Ratio IC50 [6]: 30

SMILES: CC(=O)/C=C/c1ccc(O)c(O)c1
- Activity (MC3T3-E1 [7]): 110%
- inhibition at 10 µM [8]: 100%
- Activity [9]: <=59%
- Activity (MC3T3-E1 [10]): Active
- fold change (FC) (MC3T3-E1 [11]): 4.1
- inhibition (BMDM [12]): Active
- inhibition (BMDM [13]): Active
- inhibition (BMDM [14]): Active
- inhibition (BMDM [15]): inactive
- Activity (BMDM [16]): inactive
- Activity (BMDM [17]): Active
- fold change (FC) (MC3T3-E1 [18]): 1.7
- fold change (FC) (MC3T3-E1 [19]): 1.4
- fold change (FC) (MC3T3-E1 [20]): 3.2
- CC50 at 24 h [21]: 3500 µM
- CC50 at 24 h [22]: > 5000 µM
- CC50 (PC-3): 66 µM
